# Screening results (PubChem BioAssay)
# SMARCA2 activ: increases SMARCA2 function in MMTV reporter cells | MG213 cells, MMTV-luciferase reporter, dexamethasone, overnight | activation, % at 9.1 µM | 1% of 370,000 active; in the data active = activation above about 7.8%;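 note: 0% = vehicle wells and 100% = reference activator wells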
# NR2E3 ag-1: NR2E3 (human) agonism. inhibition of corepressor binding, % at 4.78 µM. GST-NR2E3/biotin-RetCOR TR-FRET, 1536-well. AID 2300. 0.12% of 320,000 active;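 active = percent inhibition above the cutoff of mean plus 3 SD of all tested compounds, set per screening campaign, cut at about 20% in these data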;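 note: 0% = DMSO wells and 100% = biotin wells as full block of FRET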
#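 system = GST-tagged NR2E3 plus biotinylated RetCOR corepressor | input = 1.35 nM GST-NR2E3 | also added = 7 nM biotin-RetCOR | schedule = 5 h incubation at 4 °C | measured by = TR-FRET with europium anti-GST and streptavidin-D2, 340 nm excitation | read-out = percent loss of FRET ratio relative to control wells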
# NR2E3 ag-2: human photoreceptor-specific nuclear receptor agonism | Q9Y5X4 | CHO-S Gal4-NCOR/VP16-NR2E3 two-hybrid, luciferase | inhibition of corepressor binding, % at 3.98 µM | 0.35% of 360,000 active;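 active = inhibition above the mean of all tested compounds plus 3 SD, cut at about 70% in these data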;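 note: 0% = DMSO with NR2E3 transfected cells and 100% = cells lacking NR2E3 construct; higher means lower luciferase signal from less NR2E3 corepressor binding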
# NR2F2 inh: inhibitors of human COUP-TFII (NR2F2) | P24468 | HEK293T NGFI-A luciferase reporter, luminescence | inhibition, % at 8.6 µM | 0.7% of 370,000 active | AID 686940;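 active = inhibition above a per-plate cutoff, mean inhibition of test wells between control levels plus 3 SD, cut at about 38% in these data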;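 note: cells cotransfected with COUP-TFII expression vector driving the NGFI-A reporter; 0% = median of COUP-TF2 test wells and 100% = reporter-only cells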
# GalR3 antagonist: blocks the human galanin receptor 3. inhibition, % at 3 µM. HEK293 GalR3-CNG cAMP membrane potential fluorescence; galR3 body fused to GalR1 C-terminus. AID 651719. 0.44% of 360,000 active. O60755;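 active = inhibition above the screen-wide average plus 3 SD, cut at about 13% in these data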;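 note: forskolin and galanin both at EC90 stimulate the cells; cAMP rise reported by CNG channel membrane potential dye signal; 0% = forskolin plus galanin with DMSO and 100% = forskolin alone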
# Target sequence (O60755 1-299 limits assumed): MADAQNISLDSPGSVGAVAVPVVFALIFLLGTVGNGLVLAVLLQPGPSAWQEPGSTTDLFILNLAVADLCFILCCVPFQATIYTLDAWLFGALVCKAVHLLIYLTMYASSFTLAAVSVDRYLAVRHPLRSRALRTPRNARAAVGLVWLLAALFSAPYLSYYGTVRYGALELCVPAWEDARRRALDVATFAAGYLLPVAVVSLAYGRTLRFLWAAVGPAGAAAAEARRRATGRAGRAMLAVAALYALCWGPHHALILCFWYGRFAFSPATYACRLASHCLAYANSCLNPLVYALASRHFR
# NR2E3 ag confirm: NR2E3 agonism confirmed in two-hybrid assay. 51% of 2,300 active. inhibition, % at 3.98 µM. CHO-S mammalian two-hybrid NR2E3-NCOR, luciferase luminescence. shares compounds with NR2E3 ag-2;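 active = average inhibition above a cutoff equal to the mean inhibition of all tested compounds plus one SD, cut at about 70% in these data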;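 note: 0% = DMSO in NR2E3 cells and 100% = DMSO in cells lacking NR2E3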
# GAL4-VP16 luc: reduces GAL4-VP16 reporter signal in NR2E3 counterscreen; shares compounds with NR2E3 ag-2; CHO-S GAL4-VP16 luciferase reporter, luminescence; inhibition, % at 3.98 µM; 29% of 2,300 active; AID 624379;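 active = mean inhibition above a cutoff equal to the average over all tested compounds plus one standard deviation, cut at about 70% in these data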;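 note: luciferase from a UAS reporter driven by GAL4-VP16 transactivation; 0% = DMSO with VP16-transfected cells and 100% = DMSO with cells lacking VP16; higher means less reporter light so more repression of VP16 activity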
# * = called active by the depositor; · = no result shown. Compounds with a hit are over-represented: about 2.2% of the library has one in this group of screens.
SMILES,SMARCA2 activ,NR2E3 ag-1,NR2E3 ag-2,NR2F2 inh,GalR3 antagonist,NR2E3 ag confirm,GAL4-VP16 luc
NS(=O)(=O)c1ccc(CCNc2nn3c(-c4ccc(F)c(Cl)c4)cnc3s2)cc1,-3.6,·,62.0,35.3,-5.4,64.4,49.7
COC(=O)C1CN(Cc2ccccc2)CCS(=O)(=O)N1Cc1cn(Cc2ccc(C)cc2)nn1 (centres undefined),-1.7,·,·,1.5,·,·,·
COc1cc(-n2c(C)nc3cc(C(=O)N4CCCC4)ccc32)cc(OC)c1OC,2.1,·,·,-11.8,·,·,·
COC(=O)[C@H](C)NC(=O)[C@H](CC(C)C)NC(=O)OC(C)(C)C,-2.7,·,·,7.3,·,·,·
CC(C)(C)c1ccc(NC(=S)NCc2cccs2)cc1,2.7,-0.4,69.6,-13.2,-3.9,64.3,40.0
CCOC(=O)Cn1cc(CN2CCS(=O)(=O)N(Cc3ccc(OC)cc3)C(C(=O)OC)C2)nn1 (centres undefined),-2.0,·,·,-11.7,·,·,·
Cc1ccc(NC(=O)C2(C)CCN2C(=O)Cc2ccc(-c3ccccc3)cc2)cc1 (centres undefined),-5.6,·,69.3,26.2,-7.0,87.5*,67.8
Oc1ccccc1C=NNC(=S)NC1CC2C=CC1C2 (centres undefined),1.9,·,57.3,-22.4,-5.6,-90.2,-98.0
Cc1cccc(C)c1NC(=O)[C@H]1CC(=O)O[C@@H]1c1ccccc1,-4.8,·,·,-8.9,·,·,·
CCCN(CC(=O)Nc1ccccc1C)C(=O)c1ccc2ccccc2n1,-0.8,-0.8,-12.4,13.8,-0.2,·,·
COc1ccccc1CNc1nc(NCc2cccc(OC)c2OC)c2sccc2n1,-2.4,·,21.1,20.3,-8.8,·,·
C=CCNC(=O)/C(C#N)=C\c1cc(Cl)c(O)c(OCC)c1,-3.5,-7.7,-24.9,4.1,-8.1,·,·
COc1cc(OC)c(OC)cc1CNC(=O)c1cccc(S(=O)(=O)N2CCc3ccccc3C2)c1,-7.2,·,90.9*,23.0,14.3*,95.8*,81.4*
C[C@@H]1CCN(C2CC2)S(=O)(=O)c2c(cccc2N2CCC[C@H]2CO)O1,1.1,·,·,1.6,·,·,·
COP(=O)(O)C[C@@H]1CCc2cc(C)cc([C@H](CC(C)C)NC(=O)OCc3ccccc3)c2O1,-1.6,·,·,-14.1,·,·,·
COCCNc1nc2cc(-c3cccc(C(F)(F)F)c3)sc2c(=O)n1C,-2.4,·,14.2,14.8,-7.2,·,·
Brc1ccc(CSc2nnc(SCc3ccccc3)s2)cc1,-3.7,·,·,-14.3,·,·,·
COc1cc(N)c(C(=O)c2nccc3cc(OC)c(OC)cc23)cc1OC,1.3,1.7,-4.3,12.1,-2.4,·,·
c1ccc(CNc2nc(-c3ccccn3)nc3ccccc23)cc1,-4.7,-2.7,95.3*,25.0,-9.9,99.2*,59.1
COC(=O)N1C2CCCCC2=NN(c2ccccc2)N1C(=O)OC (centres undefined),2.2,·,70.7*,-5.5,-5.6,5.8,17.9
CC(NNC(=S)N1CCN(c2ccccn2)CC1)c1nccc2ccccc12 (centres undefined),-4.1,·,83.0*,27.4,-4.0,5.1,14.3
O=C(Cn1nnc(-c2ccccc2F)n1)Nc1ccc(F)cc1F,-2.4,·,·,3.9,·,·,·
CC1=C2NC(N)=[N+](Cc3ccc4c(c3)OCO4)CC2n2c(=O)n(-c3ccccc3)c(=O)n2C1 (centres undefined),-0.5,·,·,-26.3,·,·,·
COc1ccccc1NC(=O)Cc1nn(C)c(=O)c2ccccc12,·,0.6,73.8*,·,·,73.3*,68.7
COC(CNC(=O)CSCc1nc(-c2ccc(SC)cc2)oc1C)OC,-1.2,-2.8,69.5,9.1,0.7,78.3*,49.1
SMILES,SMARCA2 activ,NR2E3 ag-1,NR2E3 ag-2,NR2F2 inh,GalR3 antagonist,NR2E3 ag confirm,GAL4-VP16 luc
CCN(CC)CCCNc1cc2n(c(=O)n1)CCc1cc(OC)c(OC)cc1-2,2.4,0.3,14.3,-13.0,-2.8,·,·
CCN(CC)C(=O)CC[C@@H]1CC[C@]2(CCCN(Cc3ccncc3)C2)O1,-3.4,·,·,-15.1,·,·,·
CCCCN1CC(=O)N2[C@H](C[C@@]3(C)c4ccccc4N(S(=O)(=O)c4ccccc4)[C@@H]23)C1=O,-1.2,·,·,4.5,·,·,·
COc1cc2nc(Nc3ccc(C)c(C)c3)nc(N)c2cc1OC,6.2,1.2,-13.8,5.6,-14.8,·,·
O=Cc1cn(CC(=O)N2CCc3ccccc32)c2ccccc12,-3.4,2.9,10.6,-4.5,-3.3,·,·
COc1ccc(NC(=O)NCCC2=CCCCC2)cc1,4.7,0.9,-79.7,-39.6,-4.7,·,·
